Consider one molecule from paper PMC6851657 (Clinical Pharmacology and Therapeutics, 2019).

Data set [1] has as its target CYP2C9 (Homo sapiens, UniProt P11712). It counts as in vitro ADME. In a few lines:
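Genotype-specific hepatic intrinsic clearance (CLint,h) was back-calculated from population PK total plasma clearance for each CYP2C9 genotype (*1/*1, *1/*2, *1/*3, *2/*2, *2/*3, *3/*3). Clearance was assumed to be entirely CYP-mediated hepatic metabolism, with purely passive hepatocyte uptake. CLint,h was split across CYP2C9, 3A4, 2B6, 2C8 and 2C19 by in vitro phenotyping fm. fu(mic) was set to 1. Values served as SimCYP PBPK inputs.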

The conditions of data set [2]: cited from earlier work.
Data set [3] addresses T1, CYP2C8 (Homo sapiens, UniProt P10632).
T1 sequence (P10632 1-490): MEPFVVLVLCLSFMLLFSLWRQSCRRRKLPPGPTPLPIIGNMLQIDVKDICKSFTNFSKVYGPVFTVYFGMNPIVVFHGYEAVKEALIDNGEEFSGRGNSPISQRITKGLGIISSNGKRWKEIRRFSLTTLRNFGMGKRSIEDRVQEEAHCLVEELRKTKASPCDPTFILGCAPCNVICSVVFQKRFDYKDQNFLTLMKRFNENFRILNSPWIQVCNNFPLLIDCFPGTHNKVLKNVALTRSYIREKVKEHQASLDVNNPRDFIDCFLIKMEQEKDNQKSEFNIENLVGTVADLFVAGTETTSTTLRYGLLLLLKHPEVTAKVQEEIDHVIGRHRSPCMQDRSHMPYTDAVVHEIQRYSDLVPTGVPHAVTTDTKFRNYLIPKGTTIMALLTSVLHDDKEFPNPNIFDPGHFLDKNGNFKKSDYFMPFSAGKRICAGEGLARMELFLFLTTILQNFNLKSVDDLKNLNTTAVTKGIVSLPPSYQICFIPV
The experiment in a line: Enzyme phenotyping, intrinsic clearance by retrograde calculation. It counts as in vitro ADME.

Where two headings read alike, the source gives them in different places. Marks after values point to notes of the source that are not given here.

Chain of CYP2C9 (P11712 whole entry): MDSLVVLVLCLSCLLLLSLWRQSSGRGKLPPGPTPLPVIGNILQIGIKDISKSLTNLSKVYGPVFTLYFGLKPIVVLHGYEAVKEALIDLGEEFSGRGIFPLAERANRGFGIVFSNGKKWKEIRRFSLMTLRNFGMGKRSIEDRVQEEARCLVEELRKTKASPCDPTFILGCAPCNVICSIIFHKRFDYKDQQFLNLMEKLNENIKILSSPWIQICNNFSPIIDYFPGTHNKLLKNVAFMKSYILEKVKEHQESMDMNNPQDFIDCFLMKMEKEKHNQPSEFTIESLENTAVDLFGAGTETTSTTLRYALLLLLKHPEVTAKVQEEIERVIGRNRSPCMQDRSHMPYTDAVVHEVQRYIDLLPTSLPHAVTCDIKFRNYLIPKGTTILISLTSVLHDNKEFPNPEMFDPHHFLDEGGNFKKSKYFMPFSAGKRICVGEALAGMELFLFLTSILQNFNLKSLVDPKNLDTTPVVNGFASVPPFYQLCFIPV

As for `CCc1cc(/C(C)=N/OCc2ccc(C3CCCCC3)c(C(F)(F)F)c2)ccc1CN1CC(C(=O)O)C1` [siponimod], the fmCYP2C9 in data set [1] (CYP2C9*1/*1) is 0.804; in data set [1] (CYP2C9*1/*2) it was 0.788; in data set [1] (CYP2C9*1/*3), 0.678; in data set [1] (CYP2C9*2/*2) it was 0.727; in data set [1] (CYP2C9*2/*3), 0.616. In data set [2] (based on amount of siponimod excreted to feces), the “Fraction available from dosage form” value was 0.91 ^c. Further, the Absorption rate constant in data set [2] (estimated based on PopPK model, ref Novartis data on file) is 0.687 ^d 1/hour. Also, the “CLint (CYP2C8)” value in data set [3] was 2.941 µL/min/pmol. Besides, the fmCYP2C8 in data set [3] (fraction metabolized) was 0.017.
